Assay results as given in article PMC7985749 (CNS Drugs, 2021).

Columns and labels:
Format in all cases: in vivo, human
[1] = CSF pharmacokinetics substudy; details: for Kp at 2 h / Kp at 6 h / Kp at 12 h / concentration at 2 h / concentration at 6 h / concentration at 12 h: male, human, oral; for Kp at 2 h / Kp at 6 h / Kp at 12 h: CSF / unbound plasma
Procedure, shortened: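 Open-label cohorts of healthy volunteers got a single oral dose of 2 or 4 mg. CSF and plasma were sampled predose and at preset timepoints, n = 3 subjects per timepoint. Levels were measured by GLP-validated LC-MS/MS: ethyl acetate liquid–liquid extraction, C18 column, positive ESI, deuterated internal standard. LLOQ was 50 pg/mL (CSF) and 10 pg/mL (plasma). Unbound plasma concentration was total corrected by an in vitro dialysis fraction unbound.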

[2] = Adverse events / TEAEs, MAD cohort
[3] = Adverse events / TEAEs, SAD cohort

In the case of Nc1nnc(CN[C@@H]2C[C@H]2c2ccc(OCc3ccccc3)cc2)o1 [vafidemstat], the “Blood–brain barrier crossing” value ([1]; CSF cohort, quantifiable CSF concentrations from 2 h post-dose) is reported as “shown to cross the human blood–brain barrier”, the Kp at 2 h ([1]; 2 mg) is reported as 0.78 and the Kp at 6 h ([1]; 2 mg) is reported as 0.74. The Kp at 12 h ([1]; 2 mg) was 0.92, the Kp at 2 h ([1]; 4 mg) was 0.69 and the Kp at 6 h ([1]; 4 mg) was 0.83. For the same compound, the Kp at 12 h ([1]; 4 mg) was 0.91, the concentration at 2 h ([1]; CSF, 2 mg) was 0.239 ng/mL and the concentration at 6 h ([1]; CSF, 2 mg) was 0.181 ng/mL. For the same compound, the concentration at 12 h ([1]; CSF, 2 mg) was 0.17 ng/mL, the concentration at 2 h ([1]; CSF, 4 mg) was 0.387 ng/mL and the concentration at 6 h ([1]; CSF, 4 mg) was 0.734 ng/mL. It also gave a concentration at 12 h ([1]; CSF, 4 mg) of 0.55 ng/mL, a concentration at 2 h ([1]; plasma (unbound), 2 mg) of 0.316 ng/mL and a concentration at 6 h ([1]; plasma (unbound), 2 mg) of 0.248 ng/mL. For the same compound, the concentration at 12 h ([1]; plasma (unbound), 2 mg) was 0.186 ng/mL, the concentration at 2 h ([1]; plasma (unbound), 4 mg) was 0.59 ng/mL and the concentration at 6 h ([1]; plasma (unbound), 4 mg) was 0.871 ng/mL. The concentration at 12 h ([1]; plasma (unbound), 4 mg) was 0.609 ng/mL, the “Number of AEs related to the study treatment” value ([2]; MAD stage, healthy young volunteers, with vafidemstat) was 44 and the “Number of TEAEs (% of total TEAEs): Asthenia” value ([2]; MAD, 0.2 mg/day, n = 6) was 2 (3.3) n (%). For the same compound, the “Number of TEAEs (% of total TEAEs): Dizziness postural” value ([2]; MAD, 0.2 mg/day, n = 6) was 1(1.6) n (%), the “Number of TEAEs (% of total TEAEs): Feeling hot” value ([2]; MAD, 0.2 mg/day, n = 6) was 1(1.6) n (%) and the “Number of TEAEs (% of total TEAEs): Headache” value ([2]; MAD, 0.2 mg/day, n = 6) was 3 (4.9) n (%). The “Number of TEAEs (% of total TEAEs): Hematoma” value ([2]; MAD, 0.2 mg/day, n = 6) was 1 (1.6) n (%), the “Number of TEAEs (% of total TEAEs): Muscle spasms” value ([2]; MAD, 0.2 mg/day, n = 6) was 1(1.6) n (%) and the “Number of TEAEs (% of total TEAEs): Palpitations” value ([2]; MAD, 0.2 mg/day, n = 6) was 1 (1.6) n (%). The “Number of TEAEs (% of total TEAEs): Total” value ([2]; MAD, 0.2 mg/day, n = 6) was 10 (16.4) n (%), the “Number of TEAEs (% of total TEAEs): Apathy” value ([2]; MAD, 0.6 mg/day, n = 6) was 1 (1.6) n (%) and the “Number of TEAEs (% of total TEAEs): Asthenia” value ([2]; MAD, 0.6 mg/day, n = 6) was 1 (1.6) n (%). The “Number of TEAEs (% of total TEAEs): Blunted affect” value ([2]; MAD, 0.6 mg/day, n = 6) was 2 (3.3) n (%), the “Number of TEAEs (% of total TEAEs): Daydreaming” value ([2]; MAD, 0.6 mg/day, n = 6) was 1 (1.6) n (%) and the “Number of TEAEs (% of total TEAEs): Dyspepsia” value ([2]; MAD, 0.6 mg/day, n = 6) was 1 (1.6) n (%). The “Number of TEAEs (% of total TEAEs): Euphoric mood” value ([2]; MAD, 0.6 mg/day, n = 6) was 1 (1.6) n (%), the “Number of TEAEs (% of total TEAEs): Feeling drunk” value ([2]; MAD, 0.6 mg/day, n = 6) was 1 (1.6) n (%) and the “Number of TEAEs (% of total TEAEs): Headache” value ([2]; MAD, 0.6 mg/day, n = 6) was 1 (1.6) n (%). For the same compound, the “Number of TEAEs (% of total TEAEs): Somnolence” value ([2]; MAD, 0.6 mg/day, n = 6) was 2 (3.3) n (%), the “Number of TEAEs (% of total TEAEs): Total” value ([2]; MAD, 0.6 mg/day, n = 6) was 11 (18.0) n (%) and the “Number of TEAEs (% of total TEAEs): Asthenia” value ([2]; MAD, 1.0 mg/day, n = 6) was 1 (1.6) n (%). For the same compound, the “Number of TEAEs (% of total TEAEs): Constipation” value ([2]; MAD, 1.0 mg/day, n = 6) was 1 (1.6) n (%), the “Number of TEAEs (% of total TEAEs): Dizziness postural” value ([2]; MAD, 1.0 mg/day, n = 6) was 1 (1.6) n (%) and the “Number of TEAEs (% of total TEAEs): Dry mouth” value ([2]; MAD, 1.0 mg/day, n = 6) was 4 (6.5) n (%). For the same compound, the “Number of TEAEs (% of total TEAEs): Feeling cold” value ([2]; MAD, 1.0 mg/day, n = 6) was 3 (4.9) n (%), the “Number of TEAEs (% of total TEAEs): Headache” value ([2]; MAD, 1.0 mg/day, n = 6) was 2 (3.3) n (%) and the “Number of TEAEs (% of total TEAEs): Nasopharyngitis” value ([2]; MAD, 1.0 mg/day, n = 6) was 1 (1.6) n (%). For the same compound, the “Number of TEAEs (% of total TEAEs): Total” value ([2]; MAD, 1.0 mg/day, n = 6) was 13 (21.3) n (%), the “Number of TEAEs (% of total TEAEs): Dry mouth” value ([2]; MAD, 1.5 mg/day, n = 6) was 3 (4.9) n (%) and the “Number of TEAEs (% of total TEAEs): Headache” value ([2]; MAD, 1.5 mg/day, n = 6) was 2 (3.3) n (%). The “Number of TEAEs (% of total TEAEs): Salivary hypersecretion” value ([2]; MAD, 1.5 mg/day, n = 6) was 1 (1.6) n (%), the “Number of TEAEs (% of total TEAEs): Somnolence” value ([2]; MAD, 1.5 mg/day, n = 6) was 1 (1.6) n (%) and the “Number of TEAEs (% of total TEAEs): Total” value ([2]; MAD, 1.5 mg/day, n = 6) was 7 (11.5) n (%). For the same compound, the “Number of TEAEs (% of total TEAEs): Dry mouth” value ([2]; MAD, 2.5 mg/day, n = 6) was 1 (1.6) n (%), the “Number of TEAEs (% of total TEAEs): Total” value ([2]; MAD, 2.5 mg/day, n = 6) was 1 (1.6) n (%) and the “Number of TEAEs (% of total TEAEs): Headache” value ([2]; MAD, 4.0 mg/day, n = 3) was 2 (3.3) n (%). The “Number of TEAEs (% of total TEAEs): Total” value ([2]; MAD, 4.0 mg/day, n = 3) was 2 (3.3) n (%), the “Number of treatment-related AEs” value ([3]; SAD stage, subjects receiving vafidemstat) was 12 and the “Number of TEAEs (% of total TEAEs): Headache” value ([3]; SAD, 0.2 mg, n = 6) was 1 (7.7) n (%). For the same compound, the “Number of TEAEs (% of total TEAEs): Total” value ([3]; SAD, 0.2 mg, n = 6) was 1 (7.7) n (%), the “Number of TEAEs (% of total TEAEs): Euphoric mood” value ([3]; SAD, 0.6 mg, n = 6) was 1 (7.7) n (%) and the “Number of TEAEs (% of total TEAEs): Feeling hot” value ([3]; SAD, 0.6 mg, n = 6) was 1 (7.7) n (%). For the same compound, the “Number of TEAEs (% of total TEAEs): Headache” value ([3]; SAD, 0.6 mg, n = 6) was 1 (7.7) n (%) and the “Number of TEAEs (% of total TEAEs): Total” value ([3]; SAD, 0.6 mg, n = 6) was 3 (23.1) n (%).
